An excerpt weighted towards active compounds, which were near 2.6% of everything screened.
NR2E3 ag-1 – human photoreceptor-specific nuclear receptor agonism | AID 602229 | CHO-S Gal4-NCOR/VP16-NR2E3 two-hybrid, luciferase | inhibition of corepressor binding, % at 3.98 µM | 360,000 tested, 0.35% active;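 active = inhibition above the mean of all tested compounds plus 3 SD, cut at about 70% in these data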;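 also: higher means lower luciferase signal from less NR2E3 corepressor binding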
NR2E3 ag-2 – activates human photoreceptor nuclear receptor NR2E3. Q9Y5X4. GST-NR2E3/biotin-RetCOR TR-FRET, 1536-well. inhibition of corepressor binding, % at 4.78 µM. 320,000 tested, 0.12% active;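 active = percent inhibition above the cutoff of mean plus 3 SD of all tested compounds, set per screening campaign, cut at about 20% in these data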
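Assay system: NR2E3–RetCOR corepressor complex. Quantity: 1.35 nM GST-NR2E3. Buffer or medium: pH 7.5 Tris-based buffer. Reagent: biotinylated RetCOR corepressor at 7 nM final. Schedule: 5 h at 4 °C. Detection: TR-FRET, emission read at 617 and 671 nm. Replicates: one well per compound, singlicate testing.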
rCAG RNA binder – molecules binding r(CAG) RNA repeats; 370,000 tested, 1.3% active; r(CAG) RNA repeat, TO-PRO-1 dye displacement fluorescence; inhibition, % at 3 µM;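 active = inhibition above the plate cutoff, the mean of all test compounds on that plate plus 3 SD, cut at about 35% in these data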;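 also: higher means more dye released from RNA so lower well fluorescence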
Rev-erbA mod – modulators of human Rev-erb alpha DNA binding; P20393; AID 1259318; Rev-erbα–FITC-DNA binding, fluorescence polarization, 90 min; 370,000 tested, 0.79% active; activity, % at 10 µM;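 active = activity above about 14%, limit read from the data; passing the limit was not always enough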
Target sequence (P20393 whole entry, looked up): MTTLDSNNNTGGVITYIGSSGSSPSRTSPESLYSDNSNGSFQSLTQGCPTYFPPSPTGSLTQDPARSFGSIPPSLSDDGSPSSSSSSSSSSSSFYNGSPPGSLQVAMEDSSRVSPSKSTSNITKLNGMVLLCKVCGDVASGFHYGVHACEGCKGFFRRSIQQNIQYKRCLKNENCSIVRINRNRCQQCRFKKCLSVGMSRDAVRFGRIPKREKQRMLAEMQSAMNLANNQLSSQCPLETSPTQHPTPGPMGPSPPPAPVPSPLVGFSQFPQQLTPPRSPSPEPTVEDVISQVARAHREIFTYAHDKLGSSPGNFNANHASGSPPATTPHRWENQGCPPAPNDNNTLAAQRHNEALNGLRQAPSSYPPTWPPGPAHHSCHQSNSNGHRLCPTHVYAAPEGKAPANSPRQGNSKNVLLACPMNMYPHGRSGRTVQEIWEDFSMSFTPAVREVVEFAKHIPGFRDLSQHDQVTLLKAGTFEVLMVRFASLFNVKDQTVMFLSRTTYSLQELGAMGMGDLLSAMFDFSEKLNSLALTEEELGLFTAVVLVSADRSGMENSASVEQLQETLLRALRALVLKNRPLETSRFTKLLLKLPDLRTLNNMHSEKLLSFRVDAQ
PG9 Ab binder – PG9 antibody binding by small molecule; AID 624416; TR-FRET gp120-PG9 antibody binding; 360,000 tested, 0.43% active; inhibition, % at 6.7 µM; in the data active = inhibition above about 8.5%
PG9 binder conf – PG9 antibody binding, confirmed. TR-FRET PG9 antibody binding, biochemical. 1,500 tested, 90% active. shares compounds with PG9 Ab binder. inhibition, % at 6.7 µM; in the data active = inhibition above about 9%
PGV04 Ab binding – counter-screen for PG9 binders: binding control antibody PGV04 | shares compounds with PG9 Ab binder | TR-FRET PGV04 antibody-gp120 binding, biochemical | inhibition, % at 6.7 µM | 1,500 tested, 95% active | AID 651604; in the data active = inhibition above about 9.5%
A number is an active result; . = inactive; / = not tested or not shown.

SMILES	NR2E3 ag-1	NR2E3 ag-2	rCAG RNA binder	Rev-erbA mod	PG9 Ab binder	PG9 binder conf	PGV04 Ab binding
COc1ccc(CNC(=O)CN(C(=O)c2cc3sccc3n2C)C2CCCC2)cc1	.	.	.	.	13	11	14
CCOC(=O)c1cnc2cc(-c3ccc(C)cc3)nn2c1C	.	/	.	.	.	/	/
Nc1[nH]c(C(=O)c2ccc(Br)cc2)c(-c2ccc3ccccc3c2)c1C(=O)NCCc1c[nH]c2ccccc12	/	/	.	.	.	/	/
C[C@H](CO)N1C[C@H](C)[C@@H](CN(C)S(=O)(=O)c2ccccc2F)OCc2cnnn2CCCC1=O	.	/	.	.	.	/	/
N#Cc1nc(-c2ccccc2F)oc1N1CCN(C(=O)c2ccco2)CC1	.	.	.	.	.	/	/
O=C(COC(=O)/C=C/c1ccccc1)NNC(=O)c1ccccc1F	.	/	.	.	.	/	/
CCOC(=O)Cn1c(=NC(=O)CC)sc2c(C)cc(C)cc21	.	.	.	.	11	15	23
Cc1ccc(-c2c(C(=O)Nc3ccccc3C)c(C)[nH]c(=S)c2C#N)o1	.	.	.	.	15	11	11
CC(=O)Nc1ccccc1-c1cccc2nccn12	.	/	.	.	.	/	/
COc1cc(OC)c(C2Nc3cccc4cccc(c34)N2)c(OC)c1	.	/	.	.	12	.	12
CCCC1Cc2c(sc3nc(SC)nc(N)c23)CO1 (stereo not given)	.	.	.	.	16	18	34
O=S1(=O)CC(N2CCN(CCO)CC2)CN1Cc1cn(Cc2ccc(C(F)(F)F)cc2)nn1 (stereo not given)	.	/	.	.	.	/	/
O=C1NN(c2ccccc2)C(=O)/C1=C\c1ccccc1	.	/	.	.	.	/	/
O=C1NC(=Nc2ccc(Cl)cc2)/C(=C/c2ccco2)S1	.	.	.	.	.	/	/
CC1CC(=O)N(c2ccc(NCCc3ccccc3)c([N+](=O)[O-])c2)C1=O (stereo not given)	.	.	.	.	.	/	/
COc1ccc(NC(=O)CCn2c(=S)[nH]c3ccccc3c2=O)cc1	.	.	.	.	22.1	22.2	26.7
Cc1nn(C)c(C)c1NC(=O)CSc1nc(C2CC2)nc2c1cnn2-c1ccccc1	.	.	.	.	13.1	43.2	73.8
COC(=O)C1CN(C(=O)COc2ccc(Cl)cc2C)c2ccccc2O1 (stereo not given)	.	.	.	.	.	/	/
CCOC(=O)c1[nH]c2ccc(OC)cc2c1NC(=S)N1CCN(c2cccc(Cl)c2)CC1	.	.	.	.	55	16	30
C=CCNc1cccc2c1S(=O)(=O)N[C@@H](C)CO2	/	/	.	.	.	/	/
COc1ccc(Cn2nnnc2C(c2cc3cccc(C)c3[nH]c2=O)N2CCOCC2)cc1 (stereo not given)	.	.	.	.	17.4	15.7	23.5
Cc1ccc(/C=C/c2nc3ccccc3c(=O)[nH]2)cc1	.	.	.	.	31.2	39.9	46.8
COc1ccc2c(c1)CCC1(C)CC(=O)C(Br)=C21 (stereo not given)	.	/	.	.	14	24	47
CCCCC(=O)Nc1nn(CC)c2nc3c(C)cccc3cc12	.	.	.	.	9.7	11	15
COc1cc(OC)cc(C(=O)NCCNc2nc3cc(C)cc(C)c3cc2C#N)c1	.	.	.	.	20	9.0	23
SMILES	NR2E3 ag-1	NR2E3 ag-2	rCAG RNA binder	Rev-erbA mod	PG9 Ab binder	PG9 binder conf	PGV04 Ab binding
COc1ccc(CCNC(=O)CNC(=O)c2nn(-c3ccc(OC)c(OC)c3)c(=O)c3ccccc23)cc1OC	.	.	.	.	.	/	/
CC(=O)C1=C(C)N(Cc2ccc(Br)cc2)C(=S)NC1c1cccc(Br)c1 (stereo not given)	/	/	.	.	.	/	/
COc1ccc2nc(SCC(=O)NCC3CCCO3)c(C#N)cc2c1 (stereo not given)	.	.	.	.	.	/	/
CCC(=O)Nc1ccc(C(=O)COC(=O)c2nc3nccc(C)n3n2)cc1	.	.	.	.	.	/	/
COc1ccc(CNC(=O)C2CCN(S(=O)(=O)c3ccc4nc5c(c(C(=O)O)c4c3)CC(C)CC5)CC2)cc1 (stereo not given)	.	.	.	.	.	/	/
COc1ccc(Br)cc1-c1nc(CCl)cs1	.	.	.	.	10.3	15.8	20.1
